Active and inactive are the calls of the source. No cut-off for these calls is given here.
Assays:
Prostaglandin E synthase [1] = biological target: T1, Prostaglandin E synthase (Homo sapiens, UniProt O14684); experiment: Inhibition of mPGES1-mediated PGE2 production in microsomes of IL-1beta stimulated human A549 cells preincubated for 15 mins by RP-HPLC analysis; format: cell-based
T1 sequence (O14684 whole entry): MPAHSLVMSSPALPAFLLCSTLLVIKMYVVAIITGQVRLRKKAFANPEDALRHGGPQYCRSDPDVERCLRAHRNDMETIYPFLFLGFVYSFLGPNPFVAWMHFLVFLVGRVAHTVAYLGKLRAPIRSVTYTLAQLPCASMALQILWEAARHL
Outline: (§1)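 mPGES-1 source: microsomes of A549 cells treated 48 h with IL-1β 2 ng/mL, at 25−50 μg protein/mL in 0.1 M potassium phosphate pH 7.4 with 2.5 mM glutathione. Compound preincubation 15 min at 4 °C; PGH2 (20 μM final) for 1 min; FeCl2/citric acid stop with 11β-PGE2 internal standard. PGE2 by RP-HPLC.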

[2] = biological target: T2, Polyunsaturated fatty acid lipoxygenase ALOX12 (Homo sapiens) (UniProt P18054); experiment: Inhibition of 12-LO in human neutrophils assessed as residual activity relative to control; conditions: for residual activity: values are per cent of control
T2 sequence (whole entry): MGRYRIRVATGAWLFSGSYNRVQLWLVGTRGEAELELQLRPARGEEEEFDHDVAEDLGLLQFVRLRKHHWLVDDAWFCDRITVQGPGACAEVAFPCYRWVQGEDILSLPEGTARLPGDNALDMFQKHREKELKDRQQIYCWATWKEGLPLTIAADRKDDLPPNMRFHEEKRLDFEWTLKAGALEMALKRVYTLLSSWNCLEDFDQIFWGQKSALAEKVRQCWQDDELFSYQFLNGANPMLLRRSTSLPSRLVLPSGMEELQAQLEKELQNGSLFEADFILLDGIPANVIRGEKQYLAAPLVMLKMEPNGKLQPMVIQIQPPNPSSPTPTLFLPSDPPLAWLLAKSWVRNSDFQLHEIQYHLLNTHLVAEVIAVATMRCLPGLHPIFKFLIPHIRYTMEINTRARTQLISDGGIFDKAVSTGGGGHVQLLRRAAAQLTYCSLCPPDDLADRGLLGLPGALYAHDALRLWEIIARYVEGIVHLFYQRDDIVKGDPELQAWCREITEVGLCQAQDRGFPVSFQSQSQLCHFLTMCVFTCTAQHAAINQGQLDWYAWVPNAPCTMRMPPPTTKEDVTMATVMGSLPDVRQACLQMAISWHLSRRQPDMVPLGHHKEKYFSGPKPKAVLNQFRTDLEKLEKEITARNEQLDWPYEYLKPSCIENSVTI

[3] = biological target: T3, Polyunsaturated fatty acid 5-lipoxygenase (Homo sapiens) (UniProt P09917); experiment: Ratio of curcumin IC50 to compound IC50 for 5-LO-mediated 5-HETE formation in LPS-stimulated human monocytes preincubated for 15 mins before arachidonic acid substrate addition measured after 30 mins by UPLC-MS/MS analysis; format: cell-based
T3 sequence (whole entry): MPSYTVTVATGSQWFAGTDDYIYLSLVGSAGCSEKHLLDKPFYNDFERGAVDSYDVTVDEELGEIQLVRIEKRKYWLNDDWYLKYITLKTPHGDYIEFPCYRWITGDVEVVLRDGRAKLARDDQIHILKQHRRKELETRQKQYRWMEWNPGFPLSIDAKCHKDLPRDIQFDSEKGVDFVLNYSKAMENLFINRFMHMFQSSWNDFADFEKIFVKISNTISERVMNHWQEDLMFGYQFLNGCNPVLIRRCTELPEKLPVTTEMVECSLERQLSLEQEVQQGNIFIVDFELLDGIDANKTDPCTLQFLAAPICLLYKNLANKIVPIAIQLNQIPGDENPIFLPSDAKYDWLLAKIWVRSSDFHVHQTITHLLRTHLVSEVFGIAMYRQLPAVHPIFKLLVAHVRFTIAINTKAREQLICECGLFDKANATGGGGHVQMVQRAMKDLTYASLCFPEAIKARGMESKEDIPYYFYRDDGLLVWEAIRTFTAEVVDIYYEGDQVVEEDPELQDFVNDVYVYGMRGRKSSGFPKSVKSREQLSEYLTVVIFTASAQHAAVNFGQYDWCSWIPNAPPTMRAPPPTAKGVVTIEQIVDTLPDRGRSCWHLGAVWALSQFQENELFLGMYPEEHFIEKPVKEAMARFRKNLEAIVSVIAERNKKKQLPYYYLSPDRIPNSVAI

[4] = biological target: T3, Polyunsaturated fatty acid 5-lipoxygenase (Homo sapiens); experiment: Ratio of curcumin IC50 to compound IC50 for 5-LO-mediated 5,12-DiHETE formation in LPS-stimulated human monocytes preincubated for 15 mins before arachidonic acid substrate addition measured after 30 mins by UPLC-MS/MS analysis; format: cell-based
[5] = biological target: T3, Polyunsaturated fatty acid 5-lipoxygenase (Homo sapiens); experiment: Ratio of curcumin IC50 to compound IC50 for 5-LO-mediated LTB4 formation in LPS-stimulated human monocytes preincubated for 15 mins before arachidonic acid substrate addition measured after 30 mins by UPLC-MS/MS analysis; format: cell-based
[6] = biological target: T4, Prostaglandin E synthase (Homo sapiens) (UniProt O14684); experiment: Inhibition of mPGES1-mediated PGE2 production in microsomes of IL-1beta stimulated human A549 cells assessed as residual activity preincubated at 10 uM for 15 mins by RP-HPLC analysis relative to control; format: cell-based; outline: as §1
T4 sequence (whole entry): T1 sequence (O14684 whole entry)

[7] = biological target: T5, Prostaglandin G/H synthase 1 (Homo sapiens, UniProt P23219); experiment: Inhibition of COX1-mediated PGD2 formation in LPS-stimulated human monocytes preincubated for 15 mins before arachidonic acid substrate addition measured after 30 mins by UPLC-MS/MS analysis; format: cell-based
T5 sequence (P23219 whole entry): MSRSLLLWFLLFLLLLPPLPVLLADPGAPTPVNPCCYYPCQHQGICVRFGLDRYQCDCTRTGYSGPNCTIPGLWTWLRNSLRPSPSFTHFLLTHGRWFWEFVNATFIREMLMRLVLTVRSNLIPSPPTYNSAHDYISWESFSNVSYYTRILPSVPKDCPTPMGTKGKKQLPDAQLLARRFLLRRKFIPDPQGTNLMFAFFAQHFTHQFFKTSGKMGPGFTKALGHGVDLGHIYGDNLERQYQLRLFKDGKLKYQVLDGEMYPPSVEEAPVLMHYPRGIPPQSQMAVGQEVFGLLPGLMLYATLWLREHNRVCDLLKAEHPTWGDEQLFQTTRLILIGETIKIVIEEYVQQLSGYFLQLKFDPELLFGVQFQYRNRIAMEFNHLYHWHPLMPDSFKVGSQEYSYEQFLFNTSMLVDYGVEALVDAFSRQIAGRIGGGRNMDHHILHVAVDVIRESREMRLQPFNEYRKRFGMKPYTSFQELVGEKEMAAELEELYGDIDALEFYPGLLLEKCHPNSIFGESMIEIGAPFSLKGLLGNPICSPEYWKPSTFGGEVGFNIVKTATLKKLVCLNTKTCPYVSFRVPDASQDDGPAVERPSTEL

[8] = biological target: T6, Polyunsaturated fatty acid lipoxygenase ALOX12 (Homo sapiens, UniProt P18054); experiment: Inhibition of 12-LO in human neutrophils
T6 sequence (P18054 whole entry): T2 sequence (whole entry)

[9] = biological target: T5, Prostaglandin G/H synthase 1; experiment: Inhibition of COX1-mediated PGF2alpha formation in LPS-stimulated human monocytes preincubated for 15 mins before arachidonic acid substrate addition measured after 30 mins by UPLC-MS/MS analysis; format: cell-based
[10] = biological target: T4, Prostaglandin E synthase (Homo sapiens); experiment: (§2) Inhibition of mPGES1-mediated PGE2 formation in LPS-stimulated human monocytes preincubated for 15 mins before arachidonic acid substrate addition measured after 30 mins by UPLC-MS/MS analysis; format: cell-based
Outline: (§3)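 Fresh human monocytes (adherence-isolated, >85% CD14+; 5 × 10⁶/well) primed with LPS 1 μg/mL for 24 h. Washed, 15 min preincubation, then 2.5 μM A23187 plus 20 μM arachidonic acid for 30 min. Eicosanoids extracted and measured by UPLC-MS/MS, normalized to PGB1 as relative intensities. Two to three independent experiments.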

Prostaglandin E synthase [11] = biological target: T1, Prostaglandin E synthase; experiment: as §2; format: cell-based; outline: as §3

residual activity [2]	Ratio IC50 [3]	Ratio IC50 [4]	Ratio IC50 [5]	Activity [6]	inhibition [7]	inhibition [9]	Compound	other results
–	2	2	2	62.2%	Active	Active	COc1cc(/C=C/c2cc(-c3ccc(O)c(OC)c3)[nH]n2)ccc1O	IC50 [8]: 7.7 µM; inhibition [10]: Active
70.1%	–	–	–	–	–	–	COc1cc(/C=C/C(=O)/C=C/c2ccc(O)c(OC)c2)ccc1O	IC50 (Prostaglandin E synthase [1]; a549): Not Active
–	2	2	2	54.8%	Active	Active	COc1cc(/C=C/c2cc(/C=C/c3ccc(O)c(OC)c3)[nH]n2)ccc1O [CURCUMIN PYRAZOLE]	IC50 [8]: 7.3 µM; inhibition [10]: Active

The next lines start with the compound.

Compound	residual activity [2]	Ratio IC50 [3]	Ratio IC50 [4]	Ratio IC50 [5]	Activity [6]	inhibition [7]	inhibition [9]	other results
COc1cc(/C=C/C(=O)/C=C/c2cc(CC=C(C)C)c(O)c(OC)c2)cc(CC=C(C)C)c1O	64.7%	2	2	2	–	–	–	IC50 (Prostaglandin E synthase [1]; read-out: IC50): 1.5 µM
COc1cc(/C=C/C(=O)CC(=O)c2ccc(O)c(OC)c2)ccc1O	60.6%	–	–	–	72.6%	–	–	–
COc1cc(CCC(=O)CC(=O)CCc2ccc(O)c(OC)c2)ccc1O [TETRAHYDROCURCUMIN]	87.4%	–	–	–	–	–	–	IC50 (Prostaglandin E synthase [1]; a549): Not Active
COc1cc(/C=C/C(=O)CC(=O)/C=C/c2cc(CC=C(C)C)c(O)c(OC)c2)cc(CC=C(C)C)c1O	–	–	–	–	59.6%	–	–	inhibition [2]: inactive
COc1cc(/C=C/C(=O)CC(=O)/C=C/c2ccc(O)c(OC)c2)ccc1O [CURCUMIN]	65%	–	–	–	–	Active	Active	IC50 (Prostaglandin E synthase [1]; read-out: IC50): 0.6 µM; IC50 (Prostaglandin E synthase [11]): 1.2 µM
COc1cc(/C=C/c2cc(/C=C/c3cc(CC=C(C)C)c(O)c(OC)c3)[nH]n2)cc(CC=C(C)C)c1O	68.7%	–	–	–	68%	–	–	IC50 [7]: > 10 µM; IC50 [9]: > 10 µM; IC50 (Prostaglandin E synthase [11]): > 10 µM

— ChEMBL document CHEMBL3286393 (J Med Chem, 2014)
